# A selection: hits, their analogues and other compounds. The true share with any hit is near 2.6%.
# MC4R antag cAMP = MC4R antagonists of cAMP signaling, primary screen, cell-based, TR-FRET, antagonist arm of biased-ligand search | Melanocortin receptor 4 (Homo sapiens), P32245 | MC4R-expressing cells, MTII-stimulated cAMP, LANCE TR-FRET | inhibition, % at 6.5 µM | 360,000 tested, 0.48% active;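 active = inhibition above its plate's cutoff, the mean of tested wells on that plate plus 3 SD, cut at about 29% in these data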;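 also: 0% = Melanotan II alone and 100% = Melanotan II plus saturating MCL0020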
#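 System: U2OS-MC4R stable cell line; Technique: Eu-cAMP/anti-cAMP TR-FRET, emission 671 nm; Repeats: single well per compound; Also added: Melanotan II; Dosing: one concentration, 6.5 µM nominal; Schedule: 30-min compound, 1-h challenge, 1-h detection, room temperature.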
# PGE2 EP2 inh = human EP2 receptor antagonists, primary screen, TR-FRET cAMP, C6 glioma cells. Prostaglandin E2 receptor EP2 subtype (Homo sapiens), P43116. C6 glioma cells expressing human EP2; cells stimulated with saturating PGE2. inhibition, % at 25 µM. 260,000 tested, 0.52% active;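 active = percent inhibition above 40 after rounding to a whole number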;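 also: rat C6 glioma host cells with rolipram phosphodiesterase inhibitor present; the protocol text gives 20 µM as final concentration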
# Target sequence (P43116 whole entry, looked up): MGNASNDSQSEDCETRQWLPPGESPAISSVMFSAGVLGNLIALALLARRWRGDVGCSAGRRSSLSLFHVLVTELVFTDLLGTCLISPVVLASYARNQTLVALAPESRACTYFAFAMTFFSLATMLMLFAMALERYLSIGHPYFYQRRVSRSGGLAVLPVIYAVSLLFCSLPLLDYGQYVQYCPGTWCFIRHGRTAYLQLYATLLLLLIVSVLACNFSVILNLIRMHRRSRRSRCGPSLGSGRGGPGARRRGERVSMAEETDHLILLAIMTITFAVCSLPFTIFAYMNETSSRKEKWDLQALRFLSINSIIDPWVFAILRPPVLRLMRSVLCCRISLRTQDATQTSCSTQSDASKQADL
# MC4R barr agon = MC4R agonists recruiting beta-arrestin, primary screen, cell-based, luminescence, agonist arm of biased-ligand search | activation, % at 8.9 µM | U2OS MC4R beta-arrestin complementation; percent of melanotan II response, DMSO zero | 360,000 tested, 0.98% active | Melanocortin receptor 4 (Homo sapiens), P32245;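 active = activation above a per-plate cutoff, the mean activation of sample wells on that plate plus 3 SD, cut at about 8% in these data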
# Granule exo inh = LAMP-1 surface exposure blockers, TALL-104 cells – cell-based, flow cytometry, MLPCN library, primary screen; 360,000 tested, 0.66% active; inhibition, % at 10 µM; TALL-104 LAMP-1 surface exposure; cells stimulated with thapsigargin and PMA;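 active = inhibition above about 55%, limit read from the data; inconclusive = no clear call, values can overlap the other calls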
# T cell modulator = modulators of CD8 T cell-vesicle binding, primary screen, mouse 2C CD8+ T cells, flow cytometry; 2C CD8+ T cell-vesicle binding; hits give low values; response (vesicle binding), % at 7 µM; 330,000 tested, 0.068% active;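 active = response, share of CD8 T cells binding vesicles, and their 90th percentile fluorescence all below set limits, cut at about 80% in these data, passing the limit was not always enough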;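 also: values below 100% mean blocked vesicle binding to the CD8+ T cells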
#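 System: murine 2C transgenic CD8+ T lymphocytes; also added: QL9-loaded Drosophila micro-vesicles; times: binding 1.5 h at 37 °C; measured by: flow cytometry, PE anti-B7-1 (FL2) versus Alexa647 anti-CD8 (FL8), PFA-fixed; control set: Peptide-free naked vesicles (low) and QL9 vesicles with 0.7% DMSO vehicle (high)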
# EP2 modulator = EP2 receptor modulators, cAMP readout, primary screen, cell-based, HTRF cAMP, PGE2 stimulation; Prostaglandin E2 receptor EP2 subtype (Homo sapiens), P43116; EP2-expressing cells, cAMP HTRF FRET, PGE2 co-stimulation; induction, % at 25 µM; 260,000 tested, 0.83% active;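 active = compounds whose cAMP rise, as percent of the full-agonist control response, exceeds 60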;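 also: rat C6 glioma line stably carrying human EP2 under a CMV promoter; the protocol text gives 20 µM as final concentration; 100% = response of wells given 1 µM PGE2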
# Exocytosis CP01 = inhibitors of lytic granule exocytosis, confirmation, TALL-104 cells, flow cytometry, Cherry Pick01; shares compounds with Granule exo inh; LAMP-1 externalization; stimulated with PMA plus thapsigargin; inhibition, % at 10 µM; 1,500 tested, 11% active; in the data active = inhibition above about 60%;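 also: 0% = stimulated vehicle wells and 100% = unstimulated wells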
# Starred values were filed as active, the others as inactive; ? = inconclusive; . = not tested or not shown.
SMILES,MC4R antag cAMP,PGE2 EP2 inh,MC4R barr agon,Granule exo inh,T cell modulator,EP2 modulator,Exocytosis CP01
CCN(CC)CCCNc1ccc(-c2nnc(-c3ccc(OCC(C)C)cc3)o2)cn1,2,.,4,62*,590,.,95*
CCc1ccc(O)c(N=Cc2cccc(C)c2O)c1,0,8,-1,0,421,51,.
CCOC(=O)C1(CCOc2ccccc2)CCN(Cc2ccc(OC)cc2)CC1,3,.,1,80*,192,.,-3
COc1cccc(Sc2nc(-c3ccccc3)ncc2S(C)(=O)=O)c1,5,.,2,65*,146,.,2
CC(C)NC(=O)N(C)C[C@H]1Oc2ccc(NC(=O)Cn3cnnn3)cc2C(=O)N([C@H](C)CO)C[C@@H]1C,8,.,-3,17,220,.,.
COc1ccc(OC)c(-c2csc(NC(=O)Cc3ccc(OC)c(OC)c3)n2)c1,0,.,1,64*,398,.,-4
O=C1NC[C@H](Cc2ccccc2)N(CCc2cccc(F)c2)C1=O,8,12,-2,61*,347,-8,-13
COCCn1c(SCCOc2ccccc2)nc2ccccc2c1=O,19,7,-1,67*,162,64*,14
Cc1c(C(=O)N(C)C2CCCCC2)sc2ncnc(N3CCN(c4ccccc4F)CC3)c12,9,.,0,85*,410,.,-14
Fc1ccc(Nc2nc(NCc3ccco3)c3ccccc3n2)cc1,-7,21,2,86*,677,-52,5
O=[N+]([O-])c1ccc(Sc2nc3ccccc3o2)c([N+](=O)[O-])c1,17,16,-4,22,359,-46,.
CCc1cnc(Nc2nc(C(N)Cc3ccc(Cl)cc3)cs2)nc1 (stereo not drawn),-6,.,0,10,.,.,.
COc1ccc(-c2cc(CNc3nc(NCc4ccccc4OC)nc4ccsc34)on2)cc1,5,.,1,66*,.,.,52
COc1cccc(C(=O)N2c3cc(C)ccc3OCC2C(C)(C)C)c1 (stereo not drawn),-3,.,-1,7,181,.,.
C[C@H](c1ccccc1)N1C[C@H](COCc2ccccc2)Oc2cc(N3CC[C@H](N(C)C)C3)ccc2S1(=O)=O,.,.,.,68*,.,.,29
CNC(=O)c1cccc(NC(=O)c2ccccc2OCc2ccccc2)c1,-8,.,-1,63*,276,.,-5
NC1=NC[C@H](Cc2ccc(O)cc2)N1CC1CCCCC1,5,22,0,65*,315,2,-11
COc1cccc(N2C(=O)CC(NNc3nc4ccccc4s3)C2=O)c1 (stereo not drawn),9,6,0,-4,184,-89,.
COc1cc(OC)cc(C(=O)Nc2ccc(-c3nc4ccccc4o3)cc2)c1,5,52*,7,100*,359,-38,39
CC(=O)n1cc([C@@H]2C=C(C(=O)O)O[C@H](OCc3ccc(CO)cc3)C2)c2ccccc21,2,14,1,-1,364,10,.
C[C@@]12CC[C@H]3OC(=O)C=C3C1CC[C@@]13CC(CCC12)[C@](CO)(O[C@H]1O[C@H](CO)[C@@H](O)[C@H](O)[C@H]1O)C3 (stereo partly drawn),16,.,0,-1,302,.,.
COc1cc(C(C)=O)ccc1OCCCN1CCC(Cc2ccccc2)CC1,8,.,-2,64*,188,.,-10
CCOC(=O)c1nnc(-c2ccc(C)cc2)nc1Sc1cccc(Cl)c1,-2,.,1,2,317,26,.
O=C(Cc1c[nH]c2ccccc12)N/N=C/c1ccccc1O,3,1,1,0,250,-38,.
N#Cc1cc(O)c(-n2nnc3ccccc32)cc1C#N,22,8,4,-5,300,-8,.
SMILES,MC4R antag cAMP,PGE2 EP2 inh,MC4R barr agon,Granule exo inh,T cell modulator,EP2 modulator,Exocytosis CP01
Cc1ccc(/C=C2\C(=O)ON=C2c2ccccc2)o1,18,3,2,1,262,16,.
COc1ccc(NC(=O)CC2Nc3cccc4cccc(c34)NC2=O)cc1 (stereo not drawn),15,10,1,61*,372,-63,-13
COc1cccc(C(=O)Nc2nnc(-c3ccccc3)s2)c1OC,0,.,0,1,687,.,.
CC(=C\c1ccccc1)/C=C1/SC(=S)N(CCC(=O)Nc2ccccn2)C1=O,.,3,.,.,714,7,.
O=C(NCCc1ccc(Cl)cc1)C1CCN(S(=O)(=O)c2ccc(Br)s2)CC1,14,8,2,65*,819,-52,-13
CCC1Oc2ccc(C)cc2N(CC(=O)N(Cc2ccc(C)o2)C2CCCC2)C1=O (stereo not drawn),12,.,1,66*,378,52,10
CCN1C(=O)C2(C(C(=O)c3ccc(C)o3)=C(O)C(=O)N2CCCN2CCOCC2)c2ccccc21 (stereo not drawn),4,2,0,0,466,10,.
O=C(N/N=C/c1c[nH]c2ccccc12)c1sc2ccccc2c1Cl,3,11,-1,2,121,-4,.
COc1ccccc1N1C(=O)CC(Sc2n[nH]c(-c3cccc(C)c3)n2)C1=O (stereo not drawn),8,6,-2,59*,185,8,52
Cc1cc(C)nc(NC(=NCCc2c[nH]c3ccccc23)NC(=O)Nc2ccc(Cl)cc2)n1,9,2,-3,1,233,1,.
CCCc1[nH]nc2c1C(c1cn[nH]c1-c1ccc(F)cc1)C(C#N)=C(N)O2 (stereo not drawn),8,8,-1,-4,191,-6,.
CCc1ccc(OCC(=O)NC(NC(=S)Nc2ccccc2C)C(Cl)(Cl)Cl)cc1 (stereo not drawn),11,7,0,2,172,9,.
CCOC(=O)C1(CCOc2ccccc2)CCN(Cc2ccccc2O)CC1,5,.,-1,56*,285,.,-13
CC(C)C(C(=O)N1CCN(Cc2ccccc2)CC1)c1ccccc1 (stereo not drawn),16,.,0,8,157,.,.
O=C(c1ccc(OC2CCN(C/C=C/c3ccccc3)CC2)cc1)N1CCCC1,10,.,-2,-1,332,.,.
CCOc1ccc2nc(SC3CC(=O)N(c4ccc(C)cc4)C3=O)sc2c1 (stereo not drawn),1,11,0,56*,628,-20,-4
COc1cc(NC(=O)COc2cccc(OC)c2)cc(OC)c1,12,7,1,4,538,-13,.
COc1cccc(-c2cnc3c(NC=O)cc(-c4cc(C)c(O)c(C)c4)cn23)c1,2,.,8,63*,.,.,14
O=C(OCc1nc2ccccc2s1)c1ccco1,0,5,-2,75*,200,22,-4
Cc1noc(C)c1S(=O)(=O)N(CC(=O)NC1CCC(C)CC1)c1ccc(C(C)C)cc1 (stereo not drawn),10,.,4,72*,281,.,-4
